In ChEMBL document CHEMBL1156265, “Furo[2,3-b]pyridine-based cannabinoid-1 receptor inverse agonists: synthesis and biological evaluation. Part 1” (Bioorg Med Chem Lett, 2010):

Legend:
[1] = Drug level in rat plasma at 1 mg/kg, iv after 4 hrs; format: ADME, organism-based; parameters: dose 1 mg/kg, route intravenous; conditions: read-out: Drug uptake
Rattus norvegicus [2] = assay: Suppression of food intake in DIO rat at 1 mg/kg, po relative to control; format: functional
In short: (§1)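 Acute study in diet-induced obese rats. A single oral dose was given and rats were monitored for 18 h. Food intake suppression and body weight change were measured relative to vehicle-treated controls.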

[3] = Bioavailability in rat; format: ADME, organism-based; conditions: in vivo
[4] = Half life in dog; format: ADME, organism-based, Canis lupus familiaris; conditions: in vivo
In short: (§2)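 PK in dog and rhesus macaque. Bioavailability, plasma clearance (mL/min/kg) and terminal half-life derived from plasma drug levels.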

Rattus norvegicus [5] = assay: Suppression of food intake in DIO rat at 1 mg/kg, po measured 18 hrs post dose on day 14 relative to control
Rattus norvegicus [6] = assay: Reduction of body weight in DIO rat assessed as weight change at 1 mg/kg, po after 18 hrs; format: functional; in short: as §1
[7] = Bioavailability in dog; format: ADME, organism-based, Canis lupus familiaris; conditions: in vivo; in short: as §2
[8] = Plasma clearance in dog; format: ADME, organism-based, Canis lupus familiaris; in short: as §2
[9] = Lipophilicity, log D of the compound; format: physicochemical; conditions: HPLC, pH 7.3
[10] = Plasma clearance in rat; format: ADME, organism-based
Cannabinoid receptor 2 = Cannabinoid receptor 2 (Homo sapiens, UniProt P34972); assay: Inhibition of human CB2 receptor
Rattus norvegicus [11] = assay: Reduction of body weight in DIO rat assessed as weight change at 1 mg/kg, po daily measured 18 hrs post dose on day 14; format: functional
In short: (§3)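 Chronic study in diet-induced obese rats with daily oral dosing at 1 mg/kg (for some compounds 0.1 and 0.3 mg/kg as well). Body weight change and cumulative food intake suppression were measured relative to vehicle. The 14-day study ended 18 h after the day-14 dose; one study ended on day 13.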

Cannabinoid receptor 1 = Cannabinoid receptor 1 (Homo sapiens, UniProt P21554); assay: Inhibition of human CB1 receptor
Rattus norvegicus [12] = assay: Reduction of body weight in rat at 1 mg/kg, po after 13 days relative to control; format: functional; parameters: scale not given: the % may be the effect or the level left; in short: as §3
[13] = Ratio of drug level in brain to plasma in rat at 1 mg/kg, iv after 4 hrs; format: ADME, organism-based; parameters: dose 1 mg/kg, route intravenous
[14] = Drug level in rat brain at 1 mg/kg, iv after 4 hrs; format: ADME, organism-based; parameters: dose 1 mg/kg, route intravenous; conditions: read-out: Drug uptake
[15] = Half life in rat; format: ADME, organism-based; conditions: in vivo
Rattus norvegicus [16] = assay: Suppression of food intake in DIO rat at 3 mg/kg relative to control; format: functional
[17] = Half life in rat at 3 mg/kg; format: ADME, organism-based; parameters: dose 3 mg/kg; conditions: in vivo
[18] = Half life in rhesus monkey; format: ADME, organism-based, Macaca mulatta; conditions: in vivo; in short: as §2
[19] = Bioavailability in rhesus monkey; format: ADME, organism-based, Macaca mulatta; conditions: in vivo; in short: as §2
[20] = Plasma clearance in rhesus monkey; format: ADME, organism-based, Macaca mulatta; in short: as §2
[21] = Metabolic stability in rat bile assessed as total recovery at 2 mg/kg, iv after 5 days; format: ADME, organism-based; parameters: dose 2 mg/kg, route intravenous; conditions: in vivo, 120 h
In short: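 Radioactivity was collected in bile and urine for 120 h and expressed as percent of dose recovered.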

[22] = Stability in phosphate buffer exposed to air assessed as degradation at pH 7.4 after 40 hrs; format: physicochemical; conditions: read-out: Activity
In short: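 The compound was held in aqueous pH 7.4 phosphate buffer exposed to air for 40 h. The read-out was percent of material degraded to other products.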

[23] = Metabolic stability in human liver microsomes assessed as compound remaining after 60 mins; format: ADME, Microsome; conditions: read-out: Activity
In short: (§4)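 Liver microsomes (monkey, human, rat, dog) were incubated with compound for 60 min. The read-out was percent parent remaining over the incubation time course.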

[24] = Metabolic stability in monkey liver microsomes assessed as compound remaining after 60 mins; format: ADME, Macaca fascicularis, Microsome; conditions: cynomolgus monkey, read-out: Activity; in short: as §4

Cannabinoid receptor 2, sequence (P34972 whole entry): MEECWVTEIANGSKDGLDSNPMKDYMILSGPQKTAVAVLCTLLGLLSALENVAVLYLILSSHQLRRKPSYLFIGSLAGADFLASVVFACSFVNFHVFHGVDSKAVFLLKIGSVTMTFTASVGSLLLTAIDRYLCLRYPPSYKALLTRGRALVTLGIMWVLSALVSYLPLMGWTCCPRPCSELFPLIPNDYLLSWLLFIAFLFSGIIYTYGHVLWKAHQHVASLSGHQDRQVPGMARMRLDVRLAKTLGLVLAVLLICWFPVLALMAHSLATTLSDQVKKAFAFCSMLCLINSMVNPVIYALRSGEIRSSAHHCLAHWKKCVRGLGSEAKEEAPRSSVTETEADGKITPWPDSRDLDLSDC
Cannabinoid receptor 1, sequence (P21554 whole entry): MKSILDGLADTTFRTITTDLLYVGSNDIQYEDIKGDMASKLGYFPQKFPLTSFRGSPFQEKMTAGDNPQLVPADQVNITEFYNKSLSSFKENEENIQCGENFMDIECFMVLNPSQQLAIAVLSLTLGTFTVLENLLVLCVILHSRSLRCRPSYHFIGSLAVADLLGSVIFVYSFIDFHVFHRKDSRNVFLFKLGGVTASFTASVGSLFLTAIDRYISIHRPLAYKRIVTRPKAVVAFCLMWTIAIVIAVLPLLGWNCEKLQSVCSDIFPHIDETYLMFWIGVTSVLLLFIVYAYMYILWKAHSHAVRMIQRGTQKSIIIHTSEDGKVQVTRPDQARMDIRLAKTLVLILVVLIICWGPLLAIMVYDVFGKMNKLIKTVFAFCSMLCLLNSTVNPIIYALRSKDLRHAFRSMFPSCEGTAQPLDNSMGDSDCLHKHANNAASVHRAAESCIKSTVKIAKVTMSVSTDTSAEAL

SMILES: CC(C)(C)C(=O)c1oc2nc(-c3ccccc3Cl)c(-c3ccc(Cl)cc3)cc2c1NC(=O)CO
- concentration at 4 h [1]: 49 nM
- Activity (Rattus norvegicus [2]): 24%
- bioavailability [3]: 32%
- half-life [4]: 660 min
- Activity (Rattus norvegicus [5]): 19%
- Activity (Rattus norvegicus [6]): -6 g
- bioavailability [7]: 42%
- clearance [8]: 3 mL/min/kg
- logD [9]: 6
- clearance [10]: 10 mL/min/kg
- IC50 (Cannabinoid receptor 2): 3400 nM
- Activity (Rattus norvegicus [11]): -19 g
- IC50 (Cannabinoid receptor 1): 1.2 nM
- Activity (Rattus norvegicus [12]): 6%
- Kp at 4 h [13]: 1.8
- concentration at 4 h [14]: 86 nM
- half-life [15]: 210 min

SMILES: CC(=O)Nc1c(C(=O)C(C)(C)C)oc2nc(-c3ccccc3Cl)c(-c3ccc(Cl)cc3)cc12
- IC50 (Cannabinoid receptor 2): > 2000 nM
- IC50 (Cannabinoid receptor 1): 0.58 nM

SMILES: CC(C)(O)C(=O)c1oc2nc(-c3ccccc3Cl)c(-c3ccc(Cl)cc3)cc2c1N
- IC50 (Cannabinoid receptor 2): 2100 nM
- IC50 (Cannabinoid receptor 1): 20 nM

SMILES: CC(=O)c1oc2nc(-c3ccc(Cl)cc3Cl)c(-c3ccc(Cl)cc3)cc2c1N
- IC50 (Cannabinoid receptor 2): 1000 nM
- IC50 (Cannabinoid receptor 1): 56 nM

SMILES: Nc1c(C(=O)c2ccccc2)oc2nc(-c3ccc(Cl)cc3Cl)c(-c3ccc(Cl)cc3)cc12
- IC50 (Cannabinoid receptor 2): 440 nM
- IC50 (Cannabinoid receptor 1): 3.5 nM

SMILES: CCC(=O)c1oc2nc(-c3ccc(Cl)cc3Cl)c(-c3ccc(Cl)cc3)cc2c1N
- IC50 (Cannabinoid receptor 2): 360 nM
- IC50 (Cannabinoid receptor 1): 17 nM

SMILES: CC(=O)Nc1c(C(C)=O)c(=O)n(C)c2nc(-c3ccc(Cl)cc3Cl)c(-c3ccc(Cl)cc3)cc12 [NAPHTHYRIDINONE]
- Activity (Rattus norvegicus [16]): -68%
- half-life [17]: > 480 min

SMILES: CNCC(=O)Nc1c(C(=O)C(C)(C)C)oc2nc(-c3ccccc3Cl)c(-c3ccc(Cl)cc3)cc12
- IC50 (Cannabinoid receptor 2): 3300 nM
- IC50 (Cannabinoid receptor 1): 1.2 nM

SMILES: CC(C)(C)C(=O)c1oc2nc(-c3ccccc3Cl)c(-c3ccc(Cl)cc3)cc2c1N
- concentration at 4 h [1]: 130 nM
- Activity (Rattus norvegicus [2]): 33%
- bioavailability [3]: 100%
- Activity (Rattus norvegicus [6]): -4 g
- clearance [10]: 22 mL/min/kg
- IC50 (Cannabinoid receptor 2): 1900 nM
- IC50 (Cannabinoid receptor 1): 4.3 nM
- Kp at 4 h [13]: 2.3
- concentration at 4 h [14]: 290 nM
- half-life [15]: 168 min

SMILES: CC(C)C(=O)c1oc2nc(-c3ccccc3Cl)c(-c3ccc(Cl)cc3)cc2c1NC(=O)CO
- concentration at 4 h [1]: 160 nM
- Activity (Rattus norvegicus [2]): 37%
- bioavailability [3]: 38%
- half-life [4]: 3120 min
- Activity (Rattus norvegicus [6]): -7 g
- bioavailability [7]: 31%
- clearance [8]: 4.9 mL/min/kg
- clearance [10]: 20 mL/min/kg
- IC50 (Cannabinoid receptor 2): 5100 nM
- IC50 (Cannabinoid receptor 1): 0.4 nM
- Kp at 4 h [13]: 0.94
- concentration at 4 h [14]: 150 nM
- half-life [15]: 198 min

SMILES: CC(C)C(=O)c1oc2nc(-c3ccccc3Cl)c(-c3ccc(Cl)cc3)cc2c1N
- IC50 (Cannabinoid receptor 2): 1300 nM
- IC50 (Cannabinoid receptor 1): 1.7 nM

SMILES: CN(C)C(=O)Nc1c(C(=O)C(C)(C)C)oc2nc(-c3ccccc3Cl)c(-c3ccc(Cl)cc3)cc12
- IC50 (Cannabinoid receptor 2): 1970 nM
- IC50 (Cannabinoid receptor 1): 0.39 nM

SMILES: CCC(=O)c1oc2nc(-c3ccccc3Cl)c(-c3ccc(Cl)cc3)cc2c1N
- IC50 (Cannabinoid receptor 2): 1000 nM
- IC50 (Cannabinoid receptor 1): 13 nM

SMILES: CC(C)C(=O)c1oc2nc(-c3ccc(Cl)cc3Cl)c(-c3ccc(Cl)cc3)cc2c1N
- IC50 (Cannabinoid receptor 2): 640 nM
- IC50 (Cannabinoid receptor 1): 1.9 nM

SMILES: CC(C)(C)C(=O)c1oc2nc(-c3ccc(Cl)cc3Cl)c(-c3ccc(Cl)cc3)cc2c1N
- concentration at 4 h [1]: 220 nM
- Activity (Rattus norvegicus [2]): 53%
- half-life [18]: 144 min
- bioavailability [3]: 59%
- half-life [4]: 474 min
- bioavailability [19]: 11%
- Activity (Rattus norvegicus [5]): 19%
- Activity (Rattus norvegicus [6]): -5 g
- clearance [20]: 29 mL/min/kg
- bioavailability [7]: 63%
- Activity [21]: 41%
- clearance [8]: 7.3 mL/min/kg
- logD [9]: 6.7
- clearance [10]: 5.6 mL/min/kg
- IC50 (Cannabinoid receptor 2): 440 nM
- Activity (Rattus norvegicus [11]): -3 g
- IC50 (Cannabinoid receptor 1): 5.5 nM
- degraded at 40 h [22]: 40%
- Activity (Rattus norvegicus [12]): 5.3%
- remaining at 1 h [23]: 100%
- Kp at 4 h [13]: 1
- concentration at 4 h [14]: 220 nM
- half-life [15]: 252 min
- remaining at 1 h [24]: 25%
